From ChEMBL document CHEMBL4513216, “Probing the Open Global Health Chemical Diversity Library for Multistage-Active Starting Points for Next-Generation Antimalarials” (ACS Infect Dis, 2020) come the findings set out here.

The data set is described as follows: Toxicity liver stage against HepG2, at 10uM. Format: cell-based. The arrangement: test concentration 10 uM, cell line HepG2-A16-CD81EGFP. To be noted: human, HepG2-A16-CD81EGFP cells; read-out: INHIBITION
The gist of the method:
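Uninfected HepG2-A16-CD81EGFP cells, 3 × 10^3 per well, 1536-well, plated on prespotted compound at 10 μM final, parasite-free screening media added to match infected plates; puromycin 10 μM positive, DMSO 0.5% negative; run in parallel with 48 h PbLuc assay at 37 °C, 5% CO2; viability by CellTiter-Glo luminescence, normalized to controls.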
`Cc1cc(NCc2ccc(N3CCNC(=O)C3)cc2)nc(C)n1`: the cytotoxicity at 10 µM was -4.99%. As to `O=C(c1ccco1)N(CC(F)(F)F)C1CCOCC1`, the cytotoxicity at 10 µM was -12.3%. The same measure for `Cn1cc(-c2nc(C3CCN(CC4CC4)CC3)cc3c2ncn3C)cn1`: -1.86%; for `CS(=O)(=O)N1CCO[C@@H]2CN(Cc3ccc(F)cc3)C[C@@H]2C1`: 4.74%. The same measure for `O=C(CCO)N1CC2(CCN(c3ccccc3)C2)C1`: 8.76%.

As to `CN(C)C[C@H]1OC[C@@H]2CCN(C(=O)NCc3cccc(F)c3)C[C@@H]21`, the cytotoxicity at 10 µM is 6.98%. The same measure for `CS(=O)(=O)N1CCCCC12CCN(C(=O)c1ccccc1)C2` (stereo unspecified): -148%; for `NC(=O)N1Cc2nccn2CC(Cn2ncccc2=O)C1` (stereo unspecified): 3.19%. Then `Cc1noc([C@@]23CCO[C@@H]2CCN(C(=O)c2cc(C)on2)C3)n1`, with 10.9%. Then `COCc1ncn2c1CN(S(=O)(=O)c1cccc(OC)c1)CC2`, with 3.47%. On to `O=C(Cc1ccsc1)N1C[C@@H]2C[C@@H](c3nnc(C4CC4)o3)O[C@@H]2C1`, for which the cytotoxicity at 10 µM was -142%.

Take `CCn1nc(C)c2nc(C)nc(NCCc3ccc(C)cc3)c21`: the cytotoxicity at 10 µM was determined as 50.9%. On to `N#Cc1cn[nH]c1NCc1cc(Cl)cc(Cl)c1O`, for which the cytotoxicity at 10 µM stood at 19.1%. The same measure for `Nc1nnc(Cn2nnc(-c3ccccc3F)n2)s1`: 3.09%; for `Cc1ccc(Nc2nccc(C3CN(C(C)C)C3)n2)nc1`: -26.2%.

As for `CN1CCCC[C@@H]2[C@H]1[C@@H](c1ccccc1)CCN2S(=O)(=O)N1CCCC1`, the cytotoxicity at 10 µM is -1.03%. Take `CC(C)C(=O)N1CCC(n2nc(-c3ccco3)ccc2=O)CC1`: the cytotoxicity at 10 µM is -2.44%. The same measure for `Cc1nc2cc(C3CCN(Cc4ccccc4F)C3)nn2c(O)c1C` (stereo unspecified): 5.52%; for `CC(C)(C)NC(=O)Cn1c(=O)n(Cc2ccco2)c2ncccc21`: -6%. The same measure for `CN1CCC(Cc2cc(Nc3ncccn3)ncn2)CC1`: 1.05%. As for `Cc1ccnc(NC(=O)C2CCCO2)c1` (stereo unspecified), the cytotoxicity at 10 µM was -11.3%. Regarding `COC(=O)CN(C(=O)c1cc(C)c(F)cc1F)c1cccc(C)n1`, the cytotoxicity at 10 µM turned out to be 6.9%. Turning to `COC(=O)CC1CCCCN1CC(=O)Nc1ccc(F)cc1Cl` (stereo unspecified), the cytotoxicity at 10 µM was 14%. `CCc1ccc(C(=O)NC2CCN(c3ccn(C)n3)C2)o1` (stereo unspecified): the cytotoxicity at 10 µM is -0.577%. Consider `CCOC1CCN(C(=O)NCc2ccc(CN3CCOCC3)cc2)CC1`, for which the cytotoxicity at 10 µM is 7.31%. For `COCc1cc(N(C)Cc2cnccn2)nc(C(C)(C)C)n1`, the cytotoxicity at 10 µM was 8.24%. The same measure for `CCc1nc(C2NC3(CCCC3)C(=O)N2CC2CC2)cs1` (stereo unspecified): -1.09%. The same measure for `CCc1noc(C(C)N2CCN(c3ncnc4sccc34)CC2)n1` (stereo unspecified): 56.3%; for `COc1cc(OC)cc(N2CCC(NC(=O)c3cccn3C)CC2)c1`: -2.1%. The same measure for `CC(NC(=O)c1cccs1)(C(N)=O)c1cccc(C(F)(F)F)c1` (stereo unspecified): -3.42%; for `CN(Cc1ccco1)C(=O)CN1CCCC1c1cccs1` (stereo unspecified): -3.62%; for `COc1cccc(CN2CCCC2c2ccc[nH]2)c1` (stereo unspecified): -1.38%. Turning to `NC(=O)COc1cccc(CN2CCCC2c2ccc[nH]2)c1` (stereo unspecified), the cytotoxicity at 10 µM is 8.58%. Consider `CCc1noc(CS(=O)(=O)Cc2ccccc2C)n1`, for which the cytotoxicity at 10 µM was found to be 16.8%. Then `CCNC(=O)NC(=O)CN1CCC(c2c[nH]c3ccc(OC)cc23)CC1`, with -12.9%; and `COC1CCN(C(=O)C2CC(=O)N(c3ccccc3Br)C2)CC1` (stereo unspecified), with -3.57%; and `Cc1nc(C)c(C(=O)NCC(c2ccccc2Cl)N2CCOCC2)s1` (stereo unspecified), with 1.4%. As for `O=C(CCCn1cncn1)NC1(c2ccc(Cl)cc2)CCC1`, the cytotoxicity at 10 µM is 6.66%. For `CN(C)C(=O)c1cc(S(=O)(=O)N2CCCC2Cn2ccnc2)cn1C` (stereo unspecified), the cytotoxicity at 10 µM was 12.2%. Then `Cc1ccc(C(N)c2cccs2)cc1` (stereo unspecified), with -0.367%; and `CCS(=O)(=O)NCC(=O)N1CC2(CCCC2)c2c(F)cccc21`, with 1.56%.

As to `CCN(CC(=O)NC)C(=O)Cc1csc(C(C)C)n1`, the cytotoxicity at 10 µM was -3.61%. In the case of `CCn1nc(C)c(S(=O)(=O)Nc2cccc(C(=O)O)c2C)c1C`, the cytotoxicity at 10 µM is -0.731%. In the case of `CC(NCc1ccccc1O)c1ccc(-n2ccnc2)cc1` (stereo unspecified), the cytotoxicity at 10 µM was -46.9%. On to `CC(=O)c1ccc(NC(=O)NCc2cccc(N(C)C)n2)cc1C`, for which the cytotoxicity at 10 µM amounted to 6.45%. Then `CC(C)c1cc(C(=O)NCC2(C(N)=O)CCOCC2)nn1C(C)(C)C`, with 10.3%; and `CC(C)c1nsc(N2CCCOCC2)n1`, with -7.86%; and `CCC(C)CS(=O)(=O)NC(=O)C1CCC1` (stereo unspecified), with -7.88%. The same measure for `O=C(COC1CCCC1)NC(C(=O)Nc1cc[nH]n1)c1ccccc1` (stereo unspecified): -10.7%. For the molecule `Cn1c(CCN2CCN(c3ccc(O)cc3)CC2)nc2ccccc21`, the cytotoxicity at 10 µM was -37.5%. The same measure for `Cc1cc(NCCCNS(C)(=O)=O)nc2ccccc12`: -4.69%; for `COc1ccc(Oc2cc(CN)ccn2)cc1`: 3.98%. As to `CCc1nnc(CN2CCC(C3CCCCCN3C(=O)C3CC3)CC2)o1` (stereo unspecified), the cytotoxicity at 10 µM is -49.7%. Regarding `CCC(O)CN(C)Cc1nnc2ccccn12` (stereo unspecified), the cytotoxicity at 10 µM is -26.7%. For the molecule `CCS(=O)(=O)N(C)C1CCN(C(=O)c2cccc(Cl)c2)CC1`, the cytotoxicity at 10 µM was -13.7%. The same measure for `c1cnn(CC2CN(c3ncnc4ccsc34)CCO2)c1` (stereo unspecified): 38.7%; for `Cn1ccnc1CN1CCC2(CC1)COCCN(c1ncccn1)C2`: 11.3%. Then `CCO[C@H]1CC[C@H]2[C@@H]1OCCN2C(=O)COc1ccccc1`, with -88.5%. Regarding `CN(C)C(=O)N1CCn2c(Cn3cccn3)cnc2C1`, the cytotoxicity at 10 µM is -76.7%. Take `O=C(CC1CC1)N1CCC2(COCc3cnc(N4CCOCC4)nc32)C1` (stereo unspecified): the cytotoxicity at 10 µM was -82.1%. On to `O=C(c1cscn1)N1C[C@H]2CN(Cc3nccs3)C[C@H]2C1`, for which the cytotoxicity at 10 µM was -65.4%. The same measure for `Cc1ccc(C(=O)N2C[C@H]3CCC[C@@]3(COCC3CCOCC3)C2)o1`: -66.3%; for `CC[C@H](C)[C@H](N)C(=O)N1CC(=O)c2sc(NCc3ccccc3)nc2C1`: -9.58%. In the case of `Cc1ccc(C(=O)N2CC[C@@]3(O)CCN(C(=O)N(C)C)C[C@H]3C2)cc1Cl`, the cytotoxicity at 10 µM is -45.5%.

As to `N#Cc1ccccc1CN1CCC2(CC1)CC(c1ccccc1)C(=O)N2` (stereo unspecified), the cytotoxicity at 10 µM is -44.8%.

As to `NC1(C(=O)NCC2CCCN(Cc3cccc4nonc34)C2)CCC1` (stereo unspecified), the cytotoxicity at 10 µM was -43.8%. The same measure for `CCc1cc(N2CCC(NCCSc3nnnn3C)CC2)nc(C)n1`: -15.2%; for `COc1cc(F)ccc1-c1cnc(N)cn1`: -11.4%. For `Oc1cc(CNCCCN2CCCC2)nc2ccc(F)cc12`, the cytotoxicity at 10 µM was -56%. Then `O=C(NCCn1ccnc1-c1cc2n(n1)CCNC2)c1ccncc1`, with -2.66%; and `Oc1cc(CN2CCC(O)(Cn3ccnc3)CC2)nc2ccc(F)cc12`, with -44.5%.

As for `CCNc1ncc(C(=O)NCc2csc(-c3ncccn3)n2)cn1`, the cytotoxicity at 10 µM was determined as 6.59%.

For `Cc1nnc(-c2cccc(N3CCC(NC(C)CC(C)C)CC3)c2)s1` (stereo unspecified), the cytotoxicity at 10 µM was found to be 0.363%.

`CCc1ccc(C2CC(=O)Nc3cc(OC)c(NS(C)(=O)=O)cc32)o1` (stereo unspecified): the cytotoxicity at 10 µM was found to be 3.25%. The same measure for `CC(C)N1CCCn2nc(C(=O)NCc3ccccc3F)cc2C1`: -4.87%; for `CCc1cccc(OC2CN(C(=O)[C@@H](N)[C@@H](C)O)C2)c1`: -3.92%; for `CN(Cc1ccccc1)c1ncccc1CNC1CN2CCC1CC2` (stereo unspecified): 1.63%. The same measure for `CN1CCCC2(CCN(Cc3cncn3C3CCCCC3)C2)C1=O` (stereo unspecified): -5.96%. The same measure for `CC(=O)N1CCc2c(nc(N(C)C)nc2NCc2cccs2)C1`: -50.6%. Turning to `CCOC(=O)c1sc2ccsc2c1CNC(=O)CCOC`, the cytotoxicity at 10 µM was -16.7%. Consider `Cc1ccoc1C(=O)N1CCCC(c2cc(C(F)(F)F)[nH]n2)C1` (stereo unspecified), for which the cytotoxicity at 10 µM came out at 2.4%.

On to `CN(Cc1cccs1)C(=O)CN1CCOC(Cn2cncn2)C1` (stereo unspecified), for which the cytotoxicity at 10 µM was -23.7%. On to `CC(C)(C)c1nc(CN2CCCC(Cn3cncn3)C2)cs1` (stereo unspecified), for which the cytotoxicity at 10 µM was -4.54%. As for `COc1cc(C)c(S(=O)(=O)NCc2cccnc2N(C)C)c(C)c1`, the cytotoxicity at 10 µM amounted to 12.2%. Take `Cc1nccn1CCCn1cncc1-c1ccc2c(c1)CC(C)N2C` (stereo unspecified): the cytotoxicity at 10 µM was found to be 0.94%.

On to `CN1CCC2(COCCN(Cc3ccc4c(c3)OCO4)C2)C1` (stereo unspecified), for which the cytotoxicity at 10 µM is -2.05%. The same measure for `O=S(=O)(c1ccccc1)N1CCC2(CCCN2Cc2cccc(Cl)c2)C1` (stereo unspecified): -130%.

As for `O=C(C1CCC2(CCN(Cc3cccnc3)CC2)CO1)N1CCCC1` (stereo unspecified), the cytotoxicity at 10 µM is -108%.

For `c1ccc(C[C@H]2CN(Cc3nccs3)CC[C@@H]2OCC2CC2)cc1`, the cytotoxicity at 10 µM is -62.3%. As for `CO[C@@H]1CCN(Cc2nccs2)C[C@@H]1Cc1ccccc1`, the cytotoxicity at 10 µM was -69.5%.

Take `CC(C)n1nc(CN(C)C)c2c1CN(C(=O)CC1CC1)CC2`: the cytotoxicity at 10 µM was -6.72%. Then `O=C([C@H]1CN(Cc2ccccc2F)C[C@H]2OCC[C@@H]12)N1CCCO1`, with 13%; and `c1cnc(N2CCO[C@H]3CN(CC4CCC4)C[C@H]32)cn1`, with -102%. Then `c1cncc(N2CCO[C@H]3CN(CC4CCOC4)C[C@H]32)c1` (stereo partly specified), with -95.7%; and `Cc1cc(CN2C[C@@H]3CC[C@H]2CN(Cc2[nH]cnc2C)C3)on1`, with -2.34%. Then `CCc1ncc(C(=O)N2CC[C@H]3CC[C@@H](C2)N3C)cn1`, with -7.09%.
